# Results from ChEMBL document CHEMBL4765349, “Design, synthesis and biological evaluation of novel N-sulfonylamidine-based derivatives as c-Met inhibitors via Cu-catalyzed three-component reaction” (Eur J Med Chem, 2020).
# Calls of active or inactive are those of the source. The calls are words filed in the database; no cut-off is given here.
# Assays:
# MKN-45 = test: Cytotoxicity against human MKN-45 cells assessed as inhibition of cell proliferation measured after 72 hrs by MTT assay; type: functional, cell-based; conditions: MKN-45, 72 h
# A549 [1] = test: cells; conditions: Homo sapiens, A549, 72 h
# A549 [2] = test: Induction of apoptosis in human A549 cells assessed as early apoptosis measured after 12 hrs by Annexin V-FITC/ Propidium iodide stain based flow cytometry assay; type: functional, cell-based; conditions: dose 0.25-1 µM
# How it was run: (§1)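 Cells double-stained with FITC-annexin V and propidium iodide, then flow cytometry gave the percentages of early and late apoptotic cells.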
# [3] = Half life in Balb/c mouse at 2 mg/kg, iv measured after 24 hrs by LC/MS/MS analysis; type: ADME, organism-based; conditions: in vivo
# How it was run: (§2)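 BALB/c mice dosed once orally at 8 mg/kg or intravenously at 2 mg/kg. Plasma concentration followed over time, and Cmax, Tmax, AUC0-∞, elimination half-life, clearance and oral bioavailability were derived from it.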
# [4] = Cmax in Balb/c mouse at 8 mg/kg, po measured after 24 hrs by LC/MS/MS analysis; type: ADME, organism-based; parameters: route oral, time 24 hrs, dose 8 mg/kg; conditions: in vivo; how it was run: as §2
# A549 [5] = test: Induction of apoptosis in human A549 cells assessed as late apoptosis measured after 12 hrs by Annexin V-FITC/ Propidium iodide stain based flow cytometry assay; type: functional, cell-based; conditions: dose 0.25-1 µM; how it was run: as §1
# [6] = Selectivity index, ratio of IC50 for human FHC cells assessed as inhibition of cell proliferation to IC50 of HT-29 cells assessed as inhibition of cell proliferation; type: toxicity; conditions: FHC cells versus HT-29 cells, read-out: Selectivity Index
# [7] = Cmax in Balb/c mouse at 2 mg/kg, iv measured after 24 hrs by LC/MS/MS analysis; type: ADME, organism-based; parameters: route intravenous, dose 2 mg/kg, time 24 hrs; conditions: in vivo; how it was run: as §2
# [8] = target: Vascular endothelial growth factor receptor 3 (Homo sapiens, UniProt P35916); test: Inhibition of FLT-4 (unknown origin) using poly (Glu, Tyr)4:1 as substrate in presence of ATP measured after 30 mins by HTRF assay
# How it was run: (§3)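 Kinase inhibition measured by homogeneous time-resolved fluorescence (HTRF) across a panel of Ron, ALK and other tyrosine kinases, with IC50 as the read-out.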
# [9] = Toxicity in Balb/c mouse assessed as survival rate at 300 mg/kg, ip measured after 15 days; type: organism-based; conditions: in vivo, time 15 day
# How it was run: (§4)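 Acute toxicity: 8-week-old male BALB/c mice, randomized in groups of n = 10, given a single intraperitoneal injection on day zero (vehicle only, 100, 200, 300 or 400 mg/kg). A further untreated group served as normal control. Survival on day 15 was reported as a percentage.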
# MDA-MB-231 = test: Cytotoxicity against human MDA-MB-231 cells assessed as inhibition of cell proliferation measured after 72 hrs by MTT assay; type: functional, cell-based; conditions: MDA-MB-231, 72 h
# [10] = target: T1, Hepatocyte growth factor receptor (Homo sapiens, UniProt P08581); test: Inhibition of c-MET (unknown origin) using poly (Glu, Tyr)4:1 as substrate in presence of ATP measured after 30 mins by HTRF assay
# T1 sequence (P08581 whole entry): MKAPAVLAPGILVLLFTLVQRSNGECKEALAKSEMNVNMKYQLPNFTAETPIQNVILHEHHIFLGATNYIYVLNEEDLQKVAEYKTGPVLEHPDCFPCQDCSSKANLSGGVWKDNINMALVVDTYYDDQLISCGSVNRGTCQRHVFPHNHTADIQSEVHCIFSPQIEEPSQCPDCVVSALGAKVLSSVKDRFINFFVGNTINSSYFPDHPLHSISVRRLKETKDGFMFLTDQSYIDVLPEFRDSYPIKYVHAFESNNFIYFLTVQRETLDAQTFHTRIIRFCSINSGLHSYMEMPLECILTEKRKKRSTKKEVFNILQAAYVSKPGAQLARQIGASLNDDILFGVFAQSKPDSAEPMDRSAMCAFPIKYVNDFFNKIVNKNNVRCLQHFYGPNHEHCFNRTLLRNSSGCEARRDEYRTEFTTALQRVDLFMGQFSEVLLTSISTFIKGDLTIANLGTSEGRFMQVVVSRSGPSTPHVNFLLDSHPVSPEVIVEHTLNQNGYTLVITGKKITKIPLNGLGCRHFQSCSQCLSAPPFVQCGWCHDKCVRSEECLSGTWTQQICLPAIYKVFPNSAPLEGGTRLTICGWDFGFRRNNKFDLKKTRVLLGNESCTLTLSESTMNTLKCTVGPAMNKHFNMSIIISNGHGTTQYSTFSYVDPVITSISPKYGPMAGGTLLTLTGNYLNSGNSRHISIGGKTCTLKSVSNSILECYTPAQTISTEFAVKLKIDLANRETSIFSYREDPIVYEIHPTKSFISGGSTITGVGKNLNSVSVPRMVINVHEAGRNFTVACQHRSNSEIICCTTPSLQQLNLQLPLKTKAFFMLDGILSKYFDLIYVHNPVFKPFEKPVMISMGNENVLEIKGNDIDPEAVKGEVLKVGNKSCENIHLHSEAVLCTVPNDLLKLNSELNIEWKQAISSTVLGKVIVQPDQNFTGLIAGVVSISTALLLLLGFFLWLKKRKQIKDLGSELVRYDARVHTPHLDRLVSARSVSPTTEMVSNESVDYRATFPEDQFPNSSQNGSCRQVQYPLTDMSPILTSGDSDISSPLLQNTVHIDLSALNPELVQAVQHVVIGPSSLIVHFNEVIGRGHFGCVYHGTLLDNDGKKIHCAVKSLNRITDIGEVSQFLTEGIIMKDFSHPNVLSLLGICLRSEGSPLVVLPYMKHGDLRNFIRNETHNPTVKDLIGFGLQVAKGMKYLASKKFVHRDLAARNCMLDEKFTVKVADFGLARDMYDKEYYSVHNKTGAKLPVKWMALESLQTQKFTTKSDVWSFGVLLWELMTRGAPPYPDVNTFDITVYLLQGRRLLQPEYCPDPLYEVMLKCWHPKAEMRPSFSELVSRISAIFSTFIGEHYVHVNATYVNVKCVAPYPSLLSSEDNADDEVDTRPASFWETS
# [11] = Tmax in Balb/c mouse at 8 mg/kg, po measured after 24 hrs by LC/MS/MS analysis; type: ADME, organism-based; conditions: in vivo; how it was run: as §2
# FHC = test: Cytotoxicity against human FHC cells assessed as inhibtion of cell proliferation measured after 72 hrs by MTT assay
# [12] = Half life in Balb/c mouse at 8 mg/kg, po measured after 24 hrs by LC/MS/MS analysis; type: ADME, organism-based; conditions: in vivo; how it was run: as §2
# A549 [13] = test: Induction of apoptosis in human A549 cells assessed as late apoptosis at 1 uM measured after 12 hrs by Annexin V-FITC/ Propidium iodide stain based flow cytometry assay relative to control; type: functional; how it was run: as §1
# [14] = Oral bioavailability in Balb/c mouse at 8 mg/kg measured after 24 hrs by LC/MS/MS analysis; type: ADME, organism-based; conditions: in vivo; how it was run: as §2
# [15] = target: T1, Hepatocyte growth factor receptor; test: Inhibition of human c-MET phosphorylation in human A549 cells measured after 1 hr by western blot analysis; conditions: dose 2-8 µmol/L
# [16] = Clearance in Balb/c mouse at 8 mg/kg, po measured after 24 hrs by LC/MS/MS analysis; type: ADME, organism-based; conditions: in vivo
# How it was run: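 Clearance from the plasma profile of BALB/c mice after a single oral dose of 8 mg/kg.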
# HT-29 = test: cells; conditions: Homo sapiens, HT-29, 72 h
# [17] = AUC (0 to infinity) in Balb/c mouse at 8 mg/kg, po measured after 24 hrs by LC/MS/MS analysis; type: ADME, organism-based; parameters: route oral, time 24 hrs, dose 8 mg/kg; conditions: in vivo; how it was run: as §2
# HUVEC = test: cells; conditions: Homo sapiens, 72 h
# A549 [18] = test: Induction of cell cycle arrest in human A549 cells assessed as increased accumulation of cells at G2/M phase measured after 24 hrs by Propidium iodide stain based Flow cytometry assay; type: functional; conditions: dose 0.25-1 µM
# How it was run: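 A549 cells exposed to vehicle or 0.25, 0.5 or 1.0 µM compound. DNA content measured by propidium iodide staining with RNase and flow cytometry, and the G2/M fraction was scored.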
# [19] = target: Macrophage-stimulating protein receptor (Homo sapiens, UniProt Q04912); test: Inhibition of Ron (unknown origin) using poly (Glu, Tyr)4:1 as substrate in presence of ATP measured after 30 mins by HTRF assay; how it was run: as §3
# Macrophage-stimulating protein receptor, sequence (Q04912 25-304 limits assumed): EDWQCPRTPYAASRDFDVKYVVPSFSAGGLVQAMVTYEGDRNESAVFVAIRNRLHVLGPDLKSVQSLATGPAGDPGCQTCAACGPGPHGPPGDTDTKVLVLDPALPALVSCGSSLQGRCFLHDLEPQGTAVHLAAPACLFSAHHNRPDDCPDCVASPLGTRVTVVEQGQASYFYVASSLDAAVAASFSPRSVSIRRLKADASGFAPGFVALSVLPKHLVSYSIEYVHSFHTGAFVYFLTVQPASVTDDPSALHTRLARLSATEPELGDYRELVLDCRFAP
# Macrophage-stimulating protein receptor, sequence (Q04912 310-1400 limits assumed): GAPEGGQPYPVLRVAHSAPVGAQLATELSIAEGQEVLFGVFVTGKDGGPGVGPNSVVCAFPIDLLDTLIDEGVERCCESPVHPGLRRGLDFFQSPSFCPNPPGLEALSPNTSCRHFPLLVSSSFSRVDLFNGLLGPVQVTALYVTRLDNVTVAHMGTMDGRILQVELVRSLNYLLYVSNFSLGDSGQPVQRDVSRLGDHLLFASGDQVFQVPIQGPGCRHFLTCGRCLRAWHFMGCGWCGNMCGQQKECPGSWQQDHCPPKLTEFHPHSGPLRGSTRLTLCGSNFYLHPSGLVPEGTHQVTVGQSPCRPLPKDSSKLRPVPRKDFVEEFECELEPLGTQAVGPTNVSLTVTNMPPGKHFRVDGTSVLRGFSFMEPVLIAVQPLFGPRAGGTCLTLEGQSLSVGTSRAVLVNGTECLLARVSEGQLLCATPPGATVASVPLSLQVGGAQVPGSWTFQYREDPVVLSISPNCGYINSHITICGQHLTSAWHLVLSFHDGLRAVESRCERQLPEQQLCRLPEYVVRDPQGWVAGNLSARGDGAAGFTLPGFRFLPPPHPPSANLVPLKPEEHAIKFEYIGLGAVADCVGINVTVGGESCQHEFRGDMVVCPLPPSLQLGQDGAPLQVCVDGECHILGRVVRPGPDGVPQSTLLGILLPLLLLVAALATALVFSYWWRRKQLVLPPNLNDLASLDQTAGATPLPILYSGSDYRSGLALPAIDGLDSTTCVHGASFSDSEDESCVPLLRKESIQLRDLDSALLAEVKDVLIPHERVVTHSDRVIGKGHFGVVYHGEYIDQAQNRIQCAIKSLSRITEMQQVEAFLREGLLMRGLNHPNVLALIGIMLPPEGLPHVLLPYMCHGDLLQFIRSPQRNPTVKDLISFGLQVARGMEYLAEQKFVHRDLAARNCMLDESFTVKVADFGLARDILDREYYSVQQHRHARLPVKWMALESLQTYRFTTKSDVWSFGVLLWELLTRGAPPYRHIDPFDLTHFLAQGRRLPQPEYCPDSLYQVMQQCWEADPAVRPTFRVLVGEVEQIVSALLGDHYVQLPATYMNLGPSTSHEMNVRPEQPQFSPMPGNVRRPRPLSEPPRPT
# [20] = Toxicity in Balb/c mouse assessed as survival rate at 200 mg/kg, ip measured after 15 days; type: organism-based; conditions: in vivo, time 15 day; how it was run: as §4
# [21] = Toxicity in Balb/c mouse assessed as survival rate at 100 mg/kg, ip measured after 15 days; type: organism-based; conditions: in vivo, time 15 day; how it was run: as §4
# [22] = Toxicity in Balb/c mouse assessed as no abnormality at 100 to 200 mg/kg, ip measured after 15 days; type: organism-based; conditions: in vivo, 360 h, dose 100-200 mg/kg, time 15 day
# How it was run: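 Acute toxicity in 8-week-old male BALB/c mice, randomized into groups of n = 10. Single intraperitoneal dose on day 0 of vehicle or 100, 200, 300 or 400 mg/kg, plus an untreated control group. Mice watched for 15 days for deaths, abnormalities, anaphylactic or allergic reactions and body weight loss.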
# [23] = target: ALK tyrosine kinase receptor (Homo sapiens, UniProt Q9UM73); test: Inhibition of ALK (unknown origin) using poly (Glu, Tyr)4:1 as substrate in presence of ATP measured after 30 mins by HTRF assay; how it was run: as §3
# [24] = target: Vascular endothelial growth factor receptor 2 (Homo sapiens, UniProt P35968); test: Inhibition of VEGFR 2 (unknown origin) using poly (Glu, Tyr)4:1 as substrate in presence of ATP measured after 30 mins by HTRF assay
# [25] = target: Platelet-derived growth factor receptor beta (Homo sapiens, UniProt P09619); test: Inhibition of PDGFR beta (unknown origin) using poly (Glu, Tyr)4:1 as substrate in presence of ATP measured after 30 mins by HTRF assay; how it was run: as §3
# Platelet-derived growth factor receptor beta, sequence (P09619 whole entry): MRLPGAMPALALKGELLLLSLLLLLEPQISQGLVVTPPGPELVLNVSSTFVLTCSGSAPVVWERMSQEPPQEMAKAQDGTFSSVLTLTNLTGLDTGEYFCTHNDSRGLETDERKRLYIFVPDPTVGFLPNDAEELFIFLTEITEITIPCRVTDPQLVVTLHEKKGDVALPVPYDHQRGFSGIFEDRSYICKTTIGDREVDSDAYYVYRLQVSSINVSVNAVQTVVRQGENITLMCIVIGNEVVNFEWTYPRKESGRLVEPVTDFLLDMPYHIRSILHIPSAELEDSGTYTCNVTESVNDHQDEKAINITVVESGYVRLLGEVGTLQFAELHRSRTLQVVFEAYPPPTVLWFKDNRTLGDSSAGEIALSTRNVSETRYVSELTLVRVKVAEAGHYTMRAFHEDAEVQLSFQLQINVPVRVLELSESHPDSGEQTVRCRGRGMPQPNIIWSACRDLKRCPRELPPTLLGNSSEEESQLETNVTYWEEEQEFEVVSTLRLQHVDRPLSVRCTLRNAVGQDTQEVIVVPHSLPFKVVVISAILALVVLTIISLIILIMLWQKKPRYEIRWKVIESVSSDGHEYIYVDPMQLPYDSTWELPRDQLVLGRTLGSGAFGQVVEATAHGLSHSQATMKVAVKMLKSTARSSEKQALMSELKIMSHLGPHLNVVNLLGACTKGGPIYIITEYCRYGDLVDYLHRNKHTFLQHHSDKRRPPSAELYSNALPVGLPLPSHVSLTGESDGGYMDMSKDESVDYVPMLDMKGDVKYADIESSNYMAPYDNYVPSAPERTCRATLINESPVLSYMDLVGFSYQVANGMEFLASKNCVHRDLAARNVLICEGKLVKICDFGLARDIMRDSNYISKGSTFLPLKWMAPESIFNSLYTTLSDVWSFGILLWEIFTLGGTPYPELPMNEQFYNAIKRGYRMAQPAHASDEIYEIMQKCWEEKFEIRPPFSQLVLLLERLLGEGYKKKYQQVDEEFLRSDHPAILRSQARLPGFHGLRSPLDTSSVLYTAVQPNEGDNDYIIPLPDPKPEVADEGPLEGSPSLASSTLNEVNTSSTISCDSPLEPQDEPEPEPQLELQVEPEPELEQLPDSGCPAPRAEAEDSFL
# [26] = target: Platelet-derived growth factor receptor alpha (Homo sapiens, UniProt P16234); test: Inhibition of PDGFR alpha (unknown origin) using poly (Glu, Tyr)4:1 as substrate in presence of ATP measured after 30 mins by HTRF assay; how it was run: as §3
# Platelet-derived growth factor receptor alpha, sequence (P16234 whole entry): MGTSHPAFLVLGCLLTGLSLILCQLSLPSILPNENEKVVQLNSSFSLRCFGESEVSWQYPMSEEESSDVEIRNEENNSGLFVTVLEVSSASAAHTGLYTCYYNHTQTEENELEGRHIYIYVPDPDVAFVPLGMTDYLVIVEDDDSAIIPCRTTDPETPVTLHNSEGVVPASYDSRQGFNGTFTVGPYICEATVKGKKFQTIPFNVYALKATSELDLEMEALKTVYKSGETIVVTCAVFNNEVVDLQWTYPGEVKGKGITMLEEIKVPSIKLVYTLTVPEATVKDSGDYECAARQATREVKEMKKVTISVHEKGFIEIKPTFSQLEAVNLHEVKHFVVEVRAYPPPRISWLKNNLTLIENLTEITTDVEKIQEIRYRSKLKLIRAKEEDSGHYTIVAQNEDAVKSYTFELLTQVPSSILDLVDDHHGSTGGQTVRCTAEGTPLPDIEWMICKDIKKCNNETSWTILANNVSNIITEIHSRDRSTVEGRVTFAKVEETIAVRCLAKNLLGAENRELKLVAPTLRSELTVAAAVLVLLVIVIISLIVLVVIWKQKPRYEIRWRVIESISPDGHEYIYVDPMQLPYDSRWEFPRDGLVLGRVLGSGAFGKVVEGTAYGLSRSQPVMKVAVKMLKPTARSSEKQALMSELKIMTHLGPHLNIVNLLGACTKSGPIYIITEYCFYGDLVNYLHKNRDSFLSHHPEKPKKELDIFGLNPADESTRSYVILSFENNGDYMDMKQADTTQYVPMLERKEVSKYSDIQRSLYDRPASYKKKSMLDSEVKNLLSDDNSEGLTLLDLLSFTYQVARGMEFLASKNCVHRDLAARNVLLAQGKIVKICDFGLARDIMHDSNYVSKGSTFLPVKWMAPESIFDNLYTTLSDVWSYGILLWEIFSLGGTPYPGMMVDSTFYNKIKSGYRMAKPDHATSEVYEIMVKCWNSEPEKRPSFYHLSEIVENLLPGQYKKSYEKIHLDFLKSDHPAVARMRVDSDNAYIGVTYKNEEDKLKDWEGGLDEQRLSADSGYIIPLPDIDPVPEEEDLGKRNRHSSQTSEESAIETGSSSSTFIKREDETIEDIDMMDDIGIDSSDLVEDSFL
# [27] = Toxicity in Balb/c mouse assessed as survival rate at 400 mg/kg, ip measured after 15 days; type: organism-based; conditions: in vivo, time 15 day; how it was run: as §4
structure (smiles),measurement,setting,value
COCC/C(=N\S(=O)(=O)Cc1ccc(Cl)cc1)Nc1ccc(Oc2ccnc3cc(OCCCN4CCOCC4)c(OC)cc23)c(F)c1,IC50,MKN-45,480 nM
same,IC50,A549 [1],280 nM
same,Activity,A549 [2],Dose-dependent effect
same,half-life,[3],1.8 h
same,Cmax,[4],1230 ng/mL
same,Activity,A549 [5],Dose-dependent effect
same,selectivity ratio,[6],19.1
same,Cmax,[7],676 ng/mL
same,IC50,[8],358 nM
same,survival at 360 h,[9],70%
same,IC50,MDA-MB-231,720 nM
same,IC50,[10],2.89 nM
same,Tmax,[11],2.5 h
same,IC50,FHC,6120 nM
same,half-life,[12],3.5 h
same,Activity,A549 [13],30.99%
same,bioavailability,[14],74%
same,inhibition,[15],Active
same,CL/F,[16],19.7 mL/min/kg
same,IC50,HT-29,320 nM
same,AUC,[17],6.8 µg/h/mL
same,IC50,HUVEC,1350 nM
same,Activity,A549 [18],Dose-dependent effect
same,IC50,[19],412 nM
same,survival at 360 h,[20],100%
same,survival at 360 h,[21],100%
same,Activity,[22],Non-Toxic
same,IC50,[23],> 10000 nM
same,IC50,[24],673 nM
same,IC50,[25],565 nM
same,IC50,[26],384 nM
same,survival at 360 h,[27],50%
